S100A4 MyoIIA = S100A4-myosin IIA interaction inhibition | P26447 | S100A4/TAMRA-MyoIIA peptide fluorescence polarization | inhibition, % at 10.7 µM | actives 0.14% (n = 360,000);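 active = mean inhibition of at least 70% across replicates, with every replicate also reaching that level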
Target sequence (P26447 whole entry, looked up): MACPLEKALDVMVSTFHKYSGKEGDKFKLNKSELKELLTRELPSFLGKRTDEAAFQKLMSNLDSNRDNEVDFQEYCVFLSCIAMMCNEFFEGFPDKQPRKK
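Material: S100A4 monomer protein / Buffer or medium: 50 mM HEPES pH 7.2, 10 mM CaCl2, 100 mM KCl / Times: 5 min incubation before reading / Benchmarks: neutral control DMSO, positive control TFP / Reagent: labelled myosin peptide probe, 5 nM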
PDI inh = blocks human protein disulfide isomerase activity. PDI insulin aggregation turbidity, A650, 90 min. inhibition, % at 10 µM. actives 0.052% (n = 350,000). P07237. AID 588391;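 active = mean inhibition across replicates of 30% or more, whatever share of single replicates reach that level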
Target sequence (P07237 whole entry, looked up): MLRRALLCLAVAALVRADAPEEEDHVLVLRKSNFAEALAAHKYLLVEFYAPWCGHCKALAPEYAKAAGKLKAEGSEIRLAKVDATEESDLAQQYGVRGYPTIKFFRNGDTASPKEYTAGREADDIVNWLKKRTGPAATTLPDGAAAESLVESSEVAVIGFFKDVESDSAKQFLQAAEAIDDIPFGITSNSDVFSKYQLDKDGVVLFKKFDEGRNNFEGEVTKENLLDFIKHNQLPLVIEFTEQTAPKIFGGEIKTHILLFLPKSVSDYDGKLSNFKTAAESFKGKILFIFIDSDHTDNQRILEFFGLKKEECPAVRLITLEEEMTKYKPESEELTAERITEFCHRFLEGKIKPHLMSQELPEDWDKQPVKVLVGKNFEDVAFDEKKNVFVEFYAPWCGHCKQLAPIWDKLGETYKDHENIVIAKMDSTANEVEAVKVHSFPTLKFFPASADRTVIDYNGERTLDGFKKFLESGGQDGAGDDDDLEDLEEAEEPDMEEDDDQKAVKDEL
FGF22 binding = shifts melting point of recombinant human FGF22; AID 651658; recombinant FGF22 thermal shift, SYPRO orange fluorescence; percent of sucrose octasulfate shift, DMSO zero; Q9HCT0; actives 1.5% (n = 340,000); activity (Tm shift, normalised), % at 9.99 µM;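 active = mean Tm shift, scaled 0 neutral to 100 positive control, at about 1.3% or above, every replicate too, limit read from the data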
ERp5 inh = blocks human ERp5 reductase activity on insulin | inhibition, % at 9.99 µM | actives 0.05% (n = 350,000) | AID 651711 | ERp5 insulin aggregation, absorbance 650 nm, 90 min;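 active = mean replicate inhibition above about 25%, with every replicate also reaching it, limit read from the data, passing the limit was not always enough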
ERAP1 inh = blocks human ERAP1 aminopeptidase activity | inhibition, % at 10.7 µM | actives 0.15% (n = 340,000) | Q9NZ08 | recombinant ERAP1, Leu-AMC fluorescence, 60 min;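 active = mean replicate inhibition of at least 30%, or all replicates individually reaching that 30% level; inactive = mean below 30% and not every replicate reaching it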;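 also: 0% = neutral control wells and 100% = L-leucinethiol positive control wells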
Numbers without * were called inactive; . = no result given. This is one part of a sample in which hits are shown more often than they occur.

SMILES | S100A4 MyoIIA | PDI inh | FGF22 binding | ERp5 inh | ERAP1 inh
Cn1c2ccccc2c(=O)c2cc(NCCCN3CCOCC3)ccc21 | -3 | -13 | 0 | -1 | 52*
COc1ccc2c(c1)OC[C@H]1[C@H]2N2C(=O)CN(Cc3ccccc3)C(=O)[C@@]2(C)[C@H]1c1ccccc1 | 9 | 1 | 0 | 0 | 2
C[N+]12CCCCC1C(COC(=O)c1ccc3c(c1)OCO3)CCC2 (configuration not stated) | -1 | 6 | . | 3 | 31*
CN(C(=O)C1CCN(S(=O)(=O)c2cccc3nonc23)CC1)C1CCCCC1 | 0 | 17 | 0 | -3 | -1
COc1ccc(S(=O)(=O)Nc2ccc(NC(C)=O)cc2)cc1OC | . | 0 | . | . | .
CCN(CC1COc2ccccc2O1)C(=S)Nc1ccc(F)cc1 (configuration not stated) | -13 | -4 | 44* | -1 | 0
CCNC(=O)Nc1ccc2c(c1)C(=O)N(C)[C@@H]1CC[C@H](CC(=O)NCC3CCCCC3)O[C@H]1CO2 | 2 | . | 0 | -2 | -3
NS(=O)(=O)c1ccc(N/N=C/c2ccccc2C(=O)O)c([N+](=O)[O-])c1 | 2 | -6 | 43* | 3 | 7
C/C(=C\c1ccccc1)C(=O)Nc1nccs1 | -1 | 0 | 0 | 6 | 10
CC(=O)OCC1=C(C(=O)O)N2C(=O)C(NC(=O)CCn3nc(C)c(Cl)c3C)C2SC1 (configuration not stated) | -5 | 2 | 0 | 12 | -2
Cc1ccc(S(=O)(=O)N2CCN(S(=O)(=O)c3c(C)n[nH]c3C)CC2)cc1C | -2 | 4 | 0 | 20 | 2
CCCc1cc(=O)[nH]c(SCc2nc3ccc([N+](=O)[O-])cc3[nH]2)n1 | -4 | 1 | 43* | 4 | -3
NC(=O)c1nsc(C(=O)N(CC(=O)NC2CCCC2)c2ccc(F)c(Cl)c2)c1N | 5 | -5 | 41 | 3 | 2
Cc1ccc2c(c1)c1nnc(SCC(=O)Nc3ccccc3C(F)(F)F)nc1n2CC(=O)O | 4 | 2 | 0 | 4 | -1
COc1ccc(-c2c[n+](CC(=O)OC3CC(C)CCC3C(C)C)c3n2CCC3)cc1 (configuration not stated) | -6 | 9 | 43* | -6 | -1
O=c1cc(-c2ccc(O)cc2)oc2c(-c3c(O)cc(O)c4c(=O)cc(-c5ccc(O)cc5)oc34)c(O)cc(O)c12 | -6 | . | 0 | 3 | 9
O=C(Nc1cc(S(=O)(=O)N2CCCCC2)ccc1Cl)c1ccccc1NS(=O)(=O)c1ccc(F)cc1 | -1 | -6 | 0 | 5 | 6
O=C(/C=C/c1ccc(Cl)c([N+](=O)[O-])c1)Nc1cccc(NC(=O)c2ccco2)c1 | 27 | 16 | 45* | -4 | -1
Clc1ccsc1-c1ccc2ccccc2n1 | . | 7 | . | . | .
COc1ccc(NC(=S)Nc2cc(C(F)(F)F)ccc2F)cc1 | -2 | 1 | 44* | 2 | -1
CN1N=C(C(=O)N2CCc3c([nH]c4ccccc34)C2c2c(F)cccc2Cl)CCC1=O (configuration not stated) | -1 | 10 | 0 | 6 | 2
Cc1ccc(S(=O)(=O)N2CCN(C(=O)N(c3ccccc3)c3ccccc3)CC2)cc1 | . | 3 | . | . | .
Cc1ccc(S(=O)(=O)NNC(=O)C23CCC(CC2)C3)cc1 | -2 | 5 | 43* | 2 | 4
CCCNC(=O)[C@H]1[C@H](CO)[C@H]2Cn3c(ccc(-c4ccccc4F)c3=O)[C@@H]1N2C(C)=O | 6 | . | 0 | 1 | -3
O=C(O)c1ccc(N2C(=O)c3cccc(Oc4ccc(Cl)cc4)c3C2=O)cc1 | 0 | -4 | 44* | -6 | 10
SMILES | S100A4 MyoIIA | PDI inh | FGF22 binding | ERp5 inh | ERAP1 inh
COc1ccc(C(CC(=O)O)n2cnnn2)cc1 (configuration not stated) | -1 | -2 | 42 | 0 | 4
CC(C)(C)OC(=O)N1CCC(NC(=O)c2[nH]cnc2C(=O)Nc2ccccc2F)CC1 | 5 | -2 | 43* | -2 | 0
CCC(C)NC(=O)C(Sc1ccccc1)c1ccccc1 (configuration not stated) | 3 | -7 | 43* | -3 | 2
Nc1cccc(S(=O)(=O)c2cccc(N)c2)c1 | . | -6 | . | . | .
COCc1cc(CN2CCN(Cc3ccsc3)C(CCO)C2)ccc1OC (configuration not stated) | -5 | -1 | 43* | -3 | -1
CCOC(=O)NC(C)N1C(=O)C2C3C=CC(C3)C2C1=O (configuration not stated) | -1 | 0 | 44* | 3 | -1
Cn1c(SCC(=O)Nc2nc(C(C)(C)C)cs2)nnc1C1CC1 | 3 | -1 | 0 | -4 | -2
CC(CN1CCCCC1)OC(=O)Cc1ccc(Cl)cc1 (configuration not stated) | . | -16 | . | . | .
COc1ccc(NS(=O)(=O)c2cccc(C(=O)NCc3ccco3)c2)cc1 | -2 | 7 | 0 | 0 | 0
COc1ccc(C(=O)C2CCCN(C(=O)Cc3c(C)noc3C)C2)cc1OC (configuration not stated) | 4 | -3 | 43* | -7 | -3
C/C(=N\NC(=O)c1ccc(CSc2nncn2C)cc1)c1cccs1 | -5 | 6 | 43* | -6 | 0
C/C(=N/NC(=O)c1ccoc1C)c1cccc(NC(=O)C2CC2)c1 | . | 4 | . | . | .
CCC(=O)N/N=C/c1ccc(-c2ccc([N+](=O)[O-])cc2)o1 | 4 | -1 | 43 | -9 | 1
COc1ccc(NC(=O)c2ccc(Oc3ncccn3)cc2)cc1 | 0 | 8 | 44* | -3 | 1
CC(C)CN(C(=O)CSc1nnc(-c2cccs2)n1C1CC1)C1CCS(=O)(=O)C1 (configuration not stated) | -3 | -1 | 0 | 0 | 0
Cc1cccn2c(=O)c(C=O)c(N3CCN(c4ccccc4)CC3)nc12 | -8 | -5 | 43* | -6 | 4
O=C(Nc1ccccc1)c1[nH]ncc1[N+](=O)[O-] | . | -5 | . | . | .
Cc1ccc(SCC(=O)N2N=CCC2c2ccccc2)cc1 (configuration not stated) | -30 | -4 | 44* | -1 | -3
Cc1ccc(S(=O)(=O)N[C@H]2C=C[C@@H](CC(=O)O)O[C@@H]2CO)cc1 | 3 | . | 0 | 2 | 4
Cc1ccc(NCC(=O)N/N=C/c2ccncc2)cc1 | -2 | 8 | 0 | -3 | 0
COc1cccc(/C=C/C(=O)OCC(=O)NC2CCCCCCC2)c1 | -6 | 12 | 26* | 3 | 1
COc1ccc(N=C2NN=C(c3c(C)[nH]c4ccccc34)CS2)cc1 | -2 | -4 | 43* | -5 | -4
COc1cccc(CNC(=O)COC(=O)c2c(C)nn(-c3ccccc3)c2Cl)c1 | -1 | 2 | 0 | 1 | 1

Assay outcomes (PubChem BioAssay)
